Results from ChEMBL document CHEMBL4020830, “Design, Synthesis, and Evaluation of a Novel Series of Indole Sulfonamide Peroxisome Proliferator Activated Receptor (PPAR) α/γ/δ Triple Activators: Discovery of Lanifibranor, a New Antifibrotic Clinical Candidate” (J Med Chem, 2018).
The source made the active and inactive calls. The rule behind the calls is not given here.

Columns and labels:
[1] = test system: Rattus norvegicus; assay: Toxicity in Sprague-Dawley rat assessed as effect on heart weight at 100 to 1000 mg/kg for 6 weeks; assay type: organism-based; settings: in vivo, 1008 h
Summary of the method: (§1)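 Sprague-Dawley rats were treated at 100 and 1000 mg/kg. Hematocrit and plasma volume were measured after 4 weeks and heart weight after 6 weeks. Analysis was one-way ANOVA with Dunnett's test versus control.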

[2] = test system: Rattus norvegicus; assay: Toxicity in Sprague-Dawley rat assessed as reduction in hematocrit level at 100 to 1000 mg/kg for 4 weeks; assay type: organism-based; settings: in vivo, 672 h; summary of the method: as §1
[3] = target: T1, Peroxisome proliferator-activated receptor gamma (Homo sapiens, UniProt P37231)
T1 sequence (P37231 whole entry): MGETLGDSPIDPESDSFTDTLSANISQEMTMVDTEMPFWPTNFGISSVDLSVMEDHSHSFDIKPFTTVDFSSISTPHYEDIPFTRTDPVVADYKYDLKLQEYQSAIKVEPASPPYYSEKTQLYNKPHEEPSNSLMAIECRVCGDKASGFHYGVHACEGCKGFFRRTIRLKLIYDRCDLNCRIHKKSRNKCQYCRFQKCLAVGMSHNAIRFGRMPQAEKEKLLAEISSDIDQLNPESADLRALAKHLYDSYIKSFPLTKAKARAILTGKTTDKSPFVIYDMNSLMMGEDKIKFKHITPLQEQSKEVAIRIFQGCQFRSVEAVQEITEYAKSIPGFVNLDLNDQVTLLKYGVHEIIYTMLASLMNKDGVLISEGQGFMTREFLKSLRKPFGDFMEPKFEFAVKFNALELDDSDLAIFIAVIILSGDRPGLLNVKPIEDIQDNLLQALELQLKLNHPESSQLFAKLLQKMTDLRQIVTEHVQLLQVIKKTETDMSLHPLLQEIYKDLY

[4] = target: T2, Peroxisome proliferator-activated receptor alpha (Mus musculus, UniProt P23204); assay: Transactivation of mouse GAL4-fused PPARalpha LBD expressed in African green monkey COS7 cells co-expressing 5Gal4 pGL3 TK Luc after overnight incubation by luciferase reporter gene assay; assay type: cell-based
T2 sequence (P23204 whole entry): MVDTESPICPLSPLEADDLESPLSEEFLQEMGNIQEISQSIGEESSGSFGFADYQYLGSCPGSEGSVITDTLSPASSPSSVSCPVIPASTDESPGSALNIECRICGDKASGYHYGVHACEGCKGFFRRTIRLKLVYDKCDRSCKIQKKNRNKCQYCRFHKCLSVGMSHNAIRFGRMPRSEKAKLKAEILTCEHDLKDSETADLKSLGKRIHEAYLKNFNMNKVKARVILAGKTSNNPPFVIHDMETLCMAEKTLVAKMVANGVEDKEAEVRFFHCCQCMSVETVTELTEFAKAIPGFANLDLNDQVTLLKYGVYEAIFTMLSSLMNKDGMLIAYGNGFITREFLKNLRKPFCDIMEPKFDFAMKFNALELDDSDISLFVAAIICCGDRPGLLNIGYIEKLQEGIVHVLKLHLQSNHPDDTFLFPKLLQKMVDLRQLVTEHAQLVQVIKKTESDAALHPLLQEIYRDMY
Summary of the method: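 Cell-based Gal-4 transactivation assay in COS-7 cells transfected with PPARα, PPARδ or PPARγ ligand-binding domain. EC50 and Emax were derived, with Emax as maximum activation in percent of control. EC50s are means of at least two independent experiments performed in triplicate.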

[5] = target: T1, Peroxisome proliferator-activated receptor gamma; assay: Transactivation of recombinant GST-tagged PPARgamma (unknown origin) expressed in Escherichia coli assessed as N-terminal biotin-labeled LCOR (39 to 63 residues) co-activator recruitment by TR-FRET assay
[6] = test system: Mus musculus; assay: Reduction in plasma triglyceride level in C57Bl6/J mouse model of CCl4-induced liver fibrosis at 3 to 30 mg/kg, po qd for 3 weeks; assay type: functional, organism-based
Summary of the method: (§2)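 CCl4-induced liver fibrosis mice were dosed orally once daily at 3, 10 or 30 mg/kg for 3 weeks. Controls were CCl4-vehicle, vehicle oil and saline-injected groups. Liver collagen was scored by picrosirius red staining of histological sections. Plasma triglycerides and adiponectin were also measured. Analysis was one-way ANOVA with Dunnett's test.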

[7] = target: T3, Peroxisome proliferator-activated receptor delta (Mus musculus, UniProt P35396); assay: Transactivation of mouse GAL4-fused PPARdelta LBD expressed in African green monkey COS7 cells co-expressing 5Gal4 pGL3 TK Luc after overnight incubation by luciferase reporter gene assay; assay type: cell-based
T3 sequence (P35396 whole entry): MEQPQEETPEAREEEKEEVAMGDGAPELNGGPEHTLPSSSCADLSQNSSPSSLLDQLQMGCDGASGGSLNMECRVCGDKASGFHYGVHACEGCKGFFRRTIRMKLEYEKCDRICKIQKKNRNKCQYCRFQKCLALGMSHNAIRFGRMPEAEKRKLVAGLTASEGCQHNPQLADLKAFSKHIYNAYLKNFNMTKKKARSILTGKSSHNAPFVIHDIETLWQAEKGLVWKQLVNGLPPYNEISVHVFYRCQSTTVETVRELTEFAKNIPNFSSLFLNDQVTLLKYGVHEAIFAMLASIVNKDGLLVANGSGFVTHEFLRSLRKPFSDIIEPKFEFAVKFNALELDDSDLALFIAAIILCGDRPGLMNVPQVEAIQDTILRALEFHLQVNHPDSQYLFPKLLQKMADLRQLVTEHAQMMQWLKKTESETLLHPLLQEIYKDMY

[8] = target: T4, Peroxisome proliferator-activated receptor delta (Mus musculus) (UniProt P35396); assay: Transactivation of PPARdelta in mouse C2C12 cells assessed increase in [14C]oleate beta-oxidation at 3 uM preincubated for 48 hrs followed by [14C]oleate addition during last 2 hrs of incubation period relative to control; assay type: cell-based
T4 sequence (whole entry): T3 sequence (P35396 whole entry)
Summary of the method: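 Fatty acid beta-oxidation was used as the functional read-out. PPARα activity was tested in human hepatoma HuH7 cells and PPARδ activity in mouse myoblast C2C12 cells, at 1, 3, 10 and 30 µM. Values are % beta-oxidation, mean of at least 2 independent experiments run in triplicate, with single-experiment values flagged.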

[9] = target: T1, Peroxisome proliferator-activated receptor gamma; remark: listed apart in the source
[10] = test system: Mus musculus; assay: Antifibrotic activity in C57Bl6/J mouse model of CCl4-induced liver fibrosis assessed as decrease in collagen deposition in liver administered po qd for 3 weeks by picrosirius red staining based assay; assay type: functional, organism-based; summary of the method: as §2
[11] = target: T1, Peroxisome proliferator-activated receptor gamma; remark: listed apart in the source
[12] = test system: Mus musculus; assay: Antidiabetic activity in C57BL/Ks mouse model of diabetic dyslipidemia assessed as decrease in plasma glucose level at 30 mg/kg, po qd administered via gavage for 10 days measured 4 hrs post last dose; assay type: functional, organism-based
Summary of the method: (§3)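 Homozygous male C57BL/Ks-db (db/db) mice were gavaged once daily at 10 or 30 mg/kg, for 5 or 10 days. Retro-orbital blood was drawn before treatment and 4 h after the last gavage. Glucose and triglycerides were measured in serum. Results are expressed as % variation on the final day versus the control group. Analysis was one-way ANOVA with Dunnett's test.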

[13] = test system: Mus musculus; assay: Hypolipidemic activity in C57BL/Ks mouse model of diabetic dyslipidemia assessed as decrease in plasma triglyceride level at 30 mg/kg, po qd administered via gavage for 10 days measured 4 hrs post last dose; assay type: functional, organism-based; summary of the method: as §3

| SMILES | Activity [1] | Activity [2] | EC50 [3] [nM] | EC50 [4] [nM] | EC50 [5] [nM] | Activity [6] | EC50 [7] [nM] | Activity [8] [%] | EC50 [9] [nM] | Activity [10] | EC50 [11] [nM] | Activity [12] | Activity [13] |
| --- | --- | --- | --- | --- | --- | --- | --- | --- | --- | --- | --- | --- | --- |
| O=C(O)CCCc1cc2cc(Cl)ccc2n1S(=O)(=O)c1ccc2ncsc2c1 [LANIFIBRANOR] | Non-Toxic | Non-Toxic | 1140 | 366 | 727 | Active | 1560 | 37 | 3210 | Dose-dependent effect | 3410 | – | – |
| O=C(O)CCc1cc2cc(Cl)ccc2n1S(=O)(=O)c1ccccc1 | – | – | – | – | – | – | – | – | – | – | – | Active | Active |
